In series [1] the test system is Caco-2. Put plainly: Antiproliferative activity against human Caco2 cells assessed as reduction in cell viability incubated for 72 hrs by MTT assay. In kind it is functional, cell-based. The note with it: Caco-2, 72 h. Summed up: (§1)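 Growth inhibition was read at 24, 48 and 72 h in U-2OS, Caco-2 and IMR-32 cells. EC50 values are the mean of n = 3 independent experiments ± SEM.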
On the technique in general: Formazan colour is commonly taken as a measure of viable cells.

Series [2] relates to IMR-32. Put plainly: Antiproliferative activity against human IMR32 cells assessed as reduction in cell viability incubated for 72 hrs by MTT assay. In kind it is functional, cell-based. The note with it: IMR-32, 72 h. Summed up: as §1
Series [3] has as its system Caco-2. Put plainly: Antiproliferative activity against human Caco2 cells assessed as reduction in cell viability incubated for 24 hrs by MTT assay. The note with it: Caco-2, 24 h. In kind it is functional, cell-based. Summed up: as §1
Series [4] concerns IMR-32. Put plainly: Antiproliferative activity against human IMR32 cells assessed as reduction in cell viability incubated for 48 hrs by MTT assay. The format is functional, cell-based. The note with it: IMR-32, 48 h. Summed up:
as §1

Series [5] concerns U2OS. Put plainly: Antiproliferative activity against human U2OS cells assessed as reduction in cell viability incubated for 48 hrs by MTT assay. The format is functional, cell-based. Summed up: as §1
Series [6] deals with IMR-32. Description: Antiproliferative activity against human IMR32 cells assessed as reduction in cell viability incubated for 24 hrs by MTT assay. In kind it is functional, cell-based. The note with it: IMR-32, 24 h. Summed up: as §1
For series [7], the system named is U2OS. Description: Antiproliferative activity against human U2OS cells assessed as reduction in cell viability incubated for 24 hrs by MTT assay. In kind it is functional, cell-based. Summed up:
as §1

Series [8] has as its system U2OS. Put plainly: Antiproliferative activity against human U2OS cells assessed as reduction in cell viability incubated for 72 hrs by MTT assay. The format is functional, cell-based. Summed up:
as §1

The test system of series [9] is Caco-2. Put plainly: Antiproliferative activity against human Caco2 cells assessed as reduction in cell viability incubated for 48 hrs by MTT assay. In kind it is functional, cell-based. The note with it: Caco-2, 48 h. Summed up:
as §1

Series [10] in a line: Chemical stability of compound in HEPES assessed as compound hydrolysis at 500 ug/ml measured upto 24 hrs by HPLC-UV/MS analysis. The format is physicochemical.
A short description of series [11]: Stability of compound in human plasma assessed as compound hydrolysis at 500 ug/ml measured upto 24 hrs by HPLC-UV/MS analysis. In kind it is ADME, cell-free.
Series [12] can be described thus: Chemical stability of compound in DMSO assessed as compound hydrolysis at 500 ug/ml measured upto 24 hrs by HPLC-UV/MS analysis. The format is physicochemical.
Series [13] is described as follows: Induction of NO production in PBS buffer at 0.1 mM measured for 1 to 24 hrs by Griess method. The format is functional. Summed up: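 Compound at 0.1 mM in 50 mM phosphate buffer, pH 7.4, incubated at 37 °C without l-cysteine. Released NO was measured as nitrite by the Griess method and given as % of the initial compound concentration at 1, 5 and 24 h. Values are the average of three independent experiments.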
Background: The Griess reaction detects nitrite, a stable product of nitric oxide.

A short description of series [14]: Induction of NO production in PBS buffer at 0.1 mM in presence of L-cysteine measured for 1 to 24 hrs by Griess method. In kind it is functional. Summed up:
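Griess assay for NO release: each compound at 0.1 mM in 50 mM phosphate buffer, pH 7.4, at 37 °C, with l-cysteine at 0.5 mM and at 5 mM. Nitrite yield is given as % of the initial compound concentration at 1 h, 5 h and 24 h. Values are the average of three independent experiments.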

Consider three compounds from ChEMBL document CHEMBL4613302, “Synthesis and Antiproliferative Activity of Nitric Oxide-Donor Largazole Prodrugs” (ACS Med Chem Lett, 2020).

Calls of active or inactive are those of the source. The calls are words filed in the database; no cut-off is given here. A value given as a limit tells only on which side of the number the result lay.

As usually defined, the EC50 is the concentration giving half of the maximal effect. As for `CCCCCCCC(=O)SCC/C=C/[C@@H]1CC(=O)NCc2nc(cs2)C2=N[C@@](C)(CS2)C(=O)N[C@@H](C(C)C)C(=O)O1` [LARGAZOLE], the 50% effective concentration (EC50) in the series on Caco-2 [1] is 0.0145 µM; in the series with IMR-32 [2], 0.0123 µM; in the series on Caco-2 [3], above 10000 µM; with IMR-32 [4], 0.0302 µM; in the series with U2OS [5], 0.372 µM; in the series with IMR-32 [6], 0.0347 µM. The concentration for a half-maximal effect (EC50) in the series on U2OS [7] was 20.4 µM; in the series on U2OS [8], 0.331 µM; in the series on Caco-2 [9], 0.759 µM.
In the case of `CC(C)[C@@H]1NC(=O)[C@]2(C)CSC(=N2)c2csc(n2)CNC(=O)C[C@@H](/C=C/CCSC(=O)CCC(CO[N+](=O)[O-])O[N+](=O)[O-])OC1=O` (some centres not stated), the concentration for a half-maximal effect (EC50) in the series with Caco-2 [1] was 0.00447 µM; with IMR-32 [2] it was 0.0501 µM; in the series with Caco-2 [3], 9.12 µM; in the series with IMR-32 [4] it was 0.0617 µM; with U2OS [5] it was 0.741 µM; in the series with IMR-32 [6], 0.0295 µM. Also, the 50% effective concentration (EC50) was 0.468 µM with U2OS [7], 1 µM with U2OS [8] and 0.00562 µM with Caco-2 [9]. The Stability result in series [10], in series [11] and in series [12] was “Stable” throughout. Also, the outcome in series [13] and in [14] was Active.
Regarding `CC(C)[C@@H]1NC(=O)[C@]2(C)CSC(=N2)c2csc(n2)CNC(=O)C[C@@H](/C=C/CCSC(=O)CCCCO[N+](=O)[O-])OC1=O`, the half-maximal effective concentration (EC50) with Caco-2 [1] is 0.00813 µM; in the series on IMR-32 [2], 0.012 µM; in the series on Caco-2 [3], 11.2 µM; in the series with IMR-32 [4] it was 0.0195 µM; in the series with U2OS [5] it was 0.309 µM; with IMR-32 [6] it was 0.0151 µM. The results for the EC50 in the series on U2OS [7], in the series on U2OS [8] and with Caco-2 [9] were 1.95 µM, 0.17 µM and 0.038 µM, respectively. The Stability result in [10], in [11] and in series [12] was “Stable” each time. For the same compound, the outcome in [13] and in [14] was Active.
